Assay results taken from ChEMBL document CHEMBL1141317, “Pavietin, a coumarin from Aesculus pavia with antifungal activity” (2007).

Columns and labels:
Alternaria dianthi [1] = test: Antifungal activity against Alternaria dianthi assessed as mycelial growth at 200 umol/L by filter disk method relative to control; assay type: functional; settings: in the assay text read “by incorporation into growth medium” for “by filter disk method”
Summary of the method: (§1)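 Agar-incorporation assay rather than disk. Compound in a few drops of DMSO, ultrafiltered and added to autoclaved, still-molten PDA at 50, 100 or 200 μmol L⁻¹. 1 cm mycelial plugs inoculated, 40 dishes per treatment per species. Grown 3 days at 22 °C in darkness. Mycelial growth expressed as % of DMSO-only controls (100%). Student–Neumann–Keuls test, p = 0.05.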

Alternaria dianthi [2] = test: Antifungal activity against Alternaria dianthi assessed as mycelial growth at 100 umol/L by filter disk method relative to control; assay type: functional; settings: in the assay text read “by incorporation into growth medium” for “by filter disk method”; summary of the method: as §1
Alternaria dianthi [3] = test: Antifungal activity against Alternaria dianthi assessed as mycelial growth at 50 umol/L by filter disk method relative to control; assay type: functional; settings: in the assay text read “by incorporation into growth medium” for “by filter disk method”; summary of the method: as §1
Guignardia aesculi [4] = test: Antifungal activity against Guignardia aesculi assessed as mycelial growth at 15 mg/disk by filter disk method relative to control; assay type: functional
Summary of the method: (§2)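 Compound dissolved in a few drops of absolute EtOH and loaded onto 5 mm paper disks at 0.15, 1.5 or 15 mg per disk. Disks placed on PDA in 12 cm Petri dishes, 30 dishes per treatment per species. Inhibition zones measured in mm after 3 days at 27 °C. EtOH-only disk as control. Growth given as % of control (100%). Student–Neumann–Keuls test, p = 0.05.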

Guignardia aesculi [5] = test: Antifungal activity against Guignardia aesculi assessed as mycelial growth at 0.15 mg/disk by filter disk method relative to control; assay type: functional; summary of the method: as §2
Guignardia aesculi [6] = test: Antifungal activity against Guignardia aesculi assessed as mycelial growth at 1.5 mg/disk by filter disk method relative to control; assay type: functional; summary of the method: as §2
Globisporangium ultimum [7] = test: Antifungal activity against Pythium ultimum assessed as mycelial growth at 0.15 mg/disk by filter disk method relative to control; assay type: functional; summary of the method: as §2
Globisporangium ultimum [8] = test: Antifungal activity against Pythium ultimum assessed as mycelial growth at 1.5 mg/disk by filter disk method relative to control; assay type: functional; summary of the method: as §2
Globisporangium ultimum [9] = test: Antifungal activity against Pythium ultimum assessed as mycelial growth at 15 mg/disk by filter disk method relative to control; assay type: functional; summary of the method: as §2
Alternaria alternata [10] = test: Antifungal activity against Alternaria alternata assessed as mycelial growth at 50 umol/L by filter disk method relative to control; assay type: functional; settings: in the assay text read “by incorporation into growth medium” for “by filter disk method”; summary of the method: as §1
Alternaria alternata [11] = test: Antifungal activity against Alternaria alternata assessed as mycelial growth at 100 umol/L by filter disk method relative to control; assay type: functional; settings: in the assay text read “by incorporation into growth medium” for “by filter disk method”; summary of the method: as §1
Alternaria alternata [12] = test: Antifungal activity against Alternaria alternata assessed as mycelial growth at 200 umol/L by filter disk method relative to control; assay type: functional; settings: in the assay text read “by incorporation into growth medium” for “by filter disk method”; summary of the method: as §1
Aspergillus niger [13] = test: Antifungal activity against Aspergillus niger assessed as mycelial growth at 50 umol/L by filter disk method relative to control; assay type: functional; settings: in the assay text read “by incorporation into growth medium” for “by filter disk method”; summary of the method: as §1
Aspergillus niger [14] = test: Antifungal activity against Aspergillus niger assessed as mycelial growth at 100 umol/L by filter disk method relative to control; assay type: functional; settings: in the assay text read “by incorporation into growth medium” for “by filter disk method”; summary of the method: as §1
Aspergillus niger [15] = test: Antifungal activity against Aspergillus niger assessed as mycelial growth at 200 umol/L by filter disk method relative to control; assay type: functional; settings: in the assay text read “by incorporation into growth medium” for “by filter disk method”; summary of the method: as §1
Botrytis [16] = test: Antifungal activity against Botrytis cinerea assessed as mycelial growth at 50 umol/L by filter disk method relative to control; assay type: functional; settings: in the assay text read “by incorporation into PDA growth medium” for “by filter disk method”; summary of the method: as §1
Botrytis [17] = test: Antifungal activity against Botrytis cinerea assessed as mycelial growth at 100 umol/L by filter disk method relative to control; assay type: functional; settings: in the assay text read “by incorporation into PDA growth medium” for “by filter disk method”; summary of the method: as §1
Botrytis [18] = test: Antifungal activity against Botrytis cinerea assessed as mycelial growth at 200 umol/L by filter disk method relative to control; assay type: functional; settings: in the assay text read “by incorporation into PDA growth medium” for “by filter disk method”; summary of the method: as §1
Fulvia fulva [19] = test: Antifungal activity against Cladosporium fulvum assessed as mycelial growth at 50 umol/L by filter disk method relative to control; assay type: functional; settings: in the assay text read “by incorporation into PDA growth medium” for “by filter disk method”; summary of the method: as §1
Fulvia fulva [20] = test: Antifungal activity against Cladosporium fulvum assessed as mycelial growth at 100 umol/L by filter disk method relative to control; assay type: functional; settings: in the assay text read “by incorporation into PDA growth medium” for “by filter disk method”; summary of the method: as §1
Fulvia fulva [21] = test: Antifungal activity against Cladosporium fulvum assessed as mycelial growth at 200 umol/L […] relative to control; assay type: functional; summary of the method: as §1
[22] = Antifungal activity against Fusarium oxysporum dianthi assessed as mycelial growth at 50 umol/L […] relative to control; assay type: functional; settings: Fusarium oxysporum f. sp. dianthi; summary of the method: as §1
[23] = system: Fusarium oxysporum f. sp. dianthi; test: Antifungal activity against Fusarium oxysporum dianthi assessed as mycelial growth at 100 umol/L by […] relative to control; assay type: functional; summary of the method: as §1
[24] = system: Fusarium oxysporum f. sp. dianthi; test: Antifungal activity against Fusarium oxysporum dianthi assessed as mycelial growth at 200 umol/L by […] relative to control; assay type: functional; summary of the method: as §1
Guignardia aesculi [25] = test: Antifungal activity against Guignardia aesculi assessed as mycelial growth at 50 umol/L by […] relative to control; assay type: functional; summary of the method: as §1
Guignardia aesculi [26] = test: Antifungal activity against Guignardia aesculi assessed as mycelial growth at 100 umol/L by filter disk method relative to control; assay type: functional; settings: in the assay text read “by incorporation into the growth medium” for “by filter disk method”; summary of the method: as §1
Guignardia aesculi [27] = test: Antifungal activity against Guignardia aesculi assessed as mycelial growth at 200 umol/L by filter disk method relative to control; assay type: functional; settings: in the assay text read “by incorporation into growth medium” for “by filter disk method”; summary of the method: as §1
Penicillium expansum [28] = test: Antifungal activity against Penicillium expansum assessed as mycelial growth at 50 umol/L […] relative to control; assay type: functional; summary of the method: as §1
Penicillium expansum [29] = test: Antifungal activity against Penicillium expansum assessed as mycelial growth at 100 umol/L […] relative to control; assay type: functional; summary of the method: as §1
Penicillium expansum [30] = test: Antifungal activity against Penicillium expansum assessed as mycelial growth at 200 umol/L […] relative to control; assay type: functional; summary of the method: as §1
Polyporus [31] = test: Antifungal activity against Polyporus marginatus assessed as mycelial growth at 50 umol/L by filter disk method relative to control; assay type: functional; settings: in the assay text read “by incorporation into growth medium” for “by filter disk method”; summary of the method: as §1
Polyporus [32] = test: Antifungal activity against Polyporus marginatus assessed as mycelial growth at 100 umol/L by filter disk method relative to control; assay type: functional; settings: in the assay text read “by incorporation into growth medium” for “by filter disk method”; summary of the method: as §1
[33] = Antifungal activity against Polyporus marginatus assessed as mycelial growth at 200 umol/L by filter disk method relative to control; assay type: functional; settings: in the assay text read “by incorporation into growth medium” for “by filter disk method”; summary of the method: as §1
Rhizopus stolonifer [34] = test: Antifungal activity against Rhizopus stolonifer assessed as mycelial growth at 50 umol/L by […] relative to control; assay type: functional; summary of the method: as §1
[35] = Antifungal activity against Rhizopus stolonifer assessed as mycelial growth at 100 umol/L […] relative to control; assay type: functional; summary of the method: as §1
Rhizopus stolonifer [36] = test: Antifungal activity against Rhizopus stolonifer assessed as mycelial growth at 200 umol/L […] relative to control; assay type: functional; summary of the method: as §1
Trichoderma viride [37] = test: Antifungal activity against Trichoderma viride assessed as mycelial growth at 50 umol/L by filter disk method relative to control; assay type: functional; settings: in the assay text read “by incorporation into growth medium” for “by filter disk method”; summary of the method: as §1
Trichoderma viride [38] = test: Antifungal activity against Trichoderma viride assessed as mycelial growth at 100 umol/L by filter disk method relative to control; assay type: functional; settings: in the assay text read “by incorporation into growth medium” for “by filter disk method”; summary of the method: as §1
Trichoderma viride [39] = test: Antifungal activity against Trichoderma viride assessed as mycelial growth at 200 umol/L by filter disk method relative to control; assay type: functional; settings: in the assay text read “by incorporation into growth medium” for “by filter disk method”; summary of the method: as §1
Fusarium basilici [40] = test: Antifungal activity against Fusarium basilici assessed as mycelial growth at 15 mg/disk by filter disk method relative to control
Fusarium basilici [41] = test: Antifungal activity against Fusarium basilici assessed as mycelial growth at 1.5 mg/disk by filter disk method relative to control
Fusarium basilici [42] = test: Antifungal activity against Fusarium basilici assessed as mycelial growth at 0.15 mg/disk by filter disk method relative to control

## CC[C@@H](CO)COc1cc2c(C)cc(=O)oc2cc1O [PAVIETIN]
Alternaria dianthi [1]
  Activity: 64.9%
Alternaria dianthi [2]
  Activity: 77%
Alternaria dianthi [3]
  Activity: 89.5%
Guignardia aesculi [4]
  Activity: 33.8%
Guignardia aesculi [5]
  Activity: 85.3%
Guignardia aesculi [6]
  Activity: 64%
Globisporangium ultimum [7]
  Activity: 88.4%
Globisporangium ultimum [8]
  Activity: 81.6%
Globisporangium ultimum [9]
  Activity: 78%
Alternaria alternata [10]
  Activity: 86.8%
Alternaria alternata [11]
  Activity: 80.2%
Alternaria alternata [12]
  Activity: 58.5%
Aspergillus niger [13]
  Activity: 73.2%
Aspergillus niger [14]
  Activity: 68.6%
Aspergillus niger [15]
  Activity: 50%
Botrytis [16]
  Activity: 78.8%
Botrytis [17]
  Activity: 64.6%
Botrytis [18]
  Activity: 51.4%
Fulvia fulva [19]
  Activity: 88.6%
Fulvia fulva [20]
  Activity: 78.3%
Fulvia fulva [21]
  Activity: 60.8%
[22]
  Activity: 91.8%
[23]
  Activity: 83.3%
[24]
  Activity: 66.9%
Guignardia aesculi [25]
  Activity: 84.6%
Guignardia aesculi [26]
  Activity: 46.5%
Guignardia aesculi [27]
  Activity: 20.7%
Penicillium expansum [28]
  Activity: 68.8%
Penicillium expansum [29]
  Activity: 48.4%
Penicillium expansum [30]
  Activity: 29.9%
Polyporus [31]
  Activity: 93.6%
Polyporus [32]
  Activity: 86.2%
[33]
  Activity: 76.1%
Rhizopus stolonifer [34]
  Activity: 82%
[35]
  Activity: 71.3%
Rhizopus stolonifer [36]
  Activity: 68.1%
Trichoderma viride [37]
  Activity: 78.8%
Trichoderma viride [38]
  Activity: 70.4%
Trichoderma viride [39]
  Activity: 61.5%
Fusarium basilici [40]
  Activity: 59%
Fusarium basilici [41]
  Activity: 76.4%
Fusarium basilici [42]
  Activity: 87.8%
